We go through 24 molecules from ChEMBL document CHEMBL1130204, “3 alpha-Hydroxy-3 beta-(phenylethynyl)-5 beta-pregnan-20-ones: synthesis and pharmacological activity of neuroactive steroids with high affinity for GABAA receptors” (J Med Chem, 1997).

The target of test [1] is GABA-A receptor; anion channel. The test can be described thus: In vitro inhibition of [35S]TBPS binding to gamma-aminobutyric-acid A receptor in rat brain cortical membranes in the presence of 5 uM GABA. Format: cell membranes, Membrane. Summed up: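 Rat cortical P2 membranes, washed in 200 mM NaCl/50 mM Na-K phosphate pH 7.4, incubated 90 min at room temperature with 2 nM [35S]TBPS, 5 µM GABA and test drug in DMSO (final 0.5%). Nonspecific binding taken with 2 µM unlabeled TBPS. Filtration, then scintillation counting. Partial vs full and one- vs two-component models chosen by F-test.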

For another test, the system named is Mus musculus. The test can be described thus: Percent of animals (n=8) not exhibiting PTZ-induced ( Pentylentetrazol protection) seizures 10 min following a 10 mg/kg ip dose of steroid. Format: functional. The settings on record: route intraperitoneal. Summed up: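 Male NSA mice (15-20 g), n = 8. […] Mice watched 30 min for clonic seizure (forelimb clonus ≥3 s). Read-out is the percent of mice protected.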

The species entered for the next test is Rattus norvegicus. Briefly: The maximum inhibitory potency was calculated by fitting [35S]TBPS inhibition data to a sigmoid function (rat brain cortical P2 membranes). Format: functional. Summed up: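 Rat cortical P2 membranes washed in 200 mM NaCl/50 mM Na-K phosphate pH 7.4, incubated 90 min at room temperature with 2 nM [35S]TBPS, 5 µM GABA and test drug in DMSO (final 0.5%). Nonspecific binding defined with 2 µM unlabeled TBPS. Filtration, scintillation counting. Fits to one- or two-component, full or partial inhibition models chosen by F-test; IC50 and Imax as mean ± SEM of individual experiments.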

The target of test [2] is T1, GABA-A receptor; alpha-1/beta-2/gamma-2 (Homo sapiens, UniProt P14867+P18507+P47870).
T1 sequence (P14867 whole entry): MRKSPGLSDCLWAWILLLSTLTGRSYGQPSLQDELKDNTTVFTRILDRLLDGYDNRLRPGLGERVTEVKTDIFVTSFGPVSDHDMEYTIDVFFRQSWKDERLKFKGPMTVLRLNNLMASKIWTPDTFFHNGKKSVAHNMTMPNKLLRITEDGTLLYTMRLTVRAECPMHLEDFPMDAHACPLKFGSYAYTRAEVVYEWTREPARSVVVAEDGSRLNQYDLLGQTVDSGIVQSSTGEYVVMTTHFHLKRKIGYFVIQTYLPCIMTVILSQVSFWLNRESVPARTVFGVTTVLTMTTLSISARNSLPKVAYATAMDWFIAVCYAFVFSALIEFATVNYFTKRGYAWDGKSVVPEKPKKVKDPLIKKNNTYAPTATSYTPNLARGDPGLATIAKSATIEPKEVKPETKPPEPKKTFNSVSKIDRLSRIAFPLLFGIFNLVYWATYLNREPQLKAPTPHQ
T1 sequence (P47870 whole entry): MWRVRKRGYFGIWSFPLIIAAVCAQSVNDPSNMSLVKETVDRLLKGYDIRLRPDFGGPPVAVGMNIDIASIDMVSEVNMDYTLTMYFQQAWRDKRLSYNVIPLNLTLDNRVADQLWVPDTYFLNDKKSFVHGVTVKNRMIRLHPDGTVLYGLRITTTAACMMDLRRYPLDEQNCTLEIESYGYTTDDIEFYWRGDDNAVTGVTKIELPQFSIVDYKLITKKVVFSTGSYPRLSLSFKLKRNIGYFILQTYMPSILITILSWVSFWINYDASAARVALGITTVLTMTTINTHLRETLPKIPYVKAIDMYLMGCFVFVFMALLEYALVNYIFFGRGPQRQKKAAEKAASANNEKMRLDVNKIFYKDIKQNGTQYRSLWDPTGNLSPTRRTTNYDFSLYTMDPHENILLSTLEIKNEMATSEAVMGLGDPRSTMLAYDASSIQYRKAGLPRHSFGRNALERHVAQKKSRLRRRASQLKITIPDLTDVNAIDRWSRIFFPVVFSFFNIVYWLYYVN
T1 sequence (P18507 whole entry): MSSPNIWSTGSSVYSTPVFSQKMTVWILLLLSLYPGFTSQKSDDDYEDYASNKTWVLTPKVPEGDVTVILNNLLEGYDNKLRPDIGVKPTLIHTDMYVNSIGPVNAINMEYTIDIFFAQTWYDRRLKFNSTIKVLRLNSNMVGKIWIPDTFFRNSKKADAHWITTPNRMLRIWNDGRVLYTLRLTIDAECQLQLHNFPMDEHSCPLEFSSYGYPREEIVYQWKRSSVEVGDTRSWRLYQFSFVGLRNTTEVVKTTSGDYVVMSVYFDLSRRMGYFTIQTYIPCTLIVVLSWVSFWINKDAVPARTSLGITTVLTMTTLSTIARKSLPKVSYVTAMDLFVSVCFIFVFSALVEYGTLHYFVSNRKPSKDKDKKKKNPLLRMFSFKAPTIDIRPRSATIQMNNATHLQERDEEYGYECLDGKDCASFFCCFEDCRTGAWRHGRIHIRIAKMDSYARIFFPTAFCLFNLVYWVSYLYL
The test can be described thus: Steroid potentiation of 5% GABA responses in Xenopus oocytes expressing human alpha-1-beta-2-gamma-2L subunits of GABA-A receptor. Format: functional, cell-based, Oocyte. Summed up:
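Xenopus oocytes injected with α1, β2, γ2L cRNAs (~1 ng each). Two-electrode voltage clamp at -70 mV in frog Ringer's, pH 7.4. GABA set to give about 5% of the maximal (1 mM GABA) current. Steroid stocks in DMSO diluted into Ringer's, DMSO 0.3%. Modulation is potentiation plus any direct steroid current, fitted to a four-parameter logistic. Mean ± SEM.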

Some results are limits rather than exact numbers.

The IC50 is the concentration that inhibits the measured activity by half. As for `CC(=O)[C@H]1CC[C@H]2[C@@H]3CC[C@@H]4C[C@@](O)(C#Cc5ccc(C)cc5)CC[C@]4(C)[C@H]3CC[C@]12C`, the IC50 in test [1] is 83 nM. In the test on Mus musculus, this molecule yielded a PTZ protection of 50%. For the same molecule, in the test filed under Rattus norvegicus, the Imax was 84%.
The like results for `CC(=O)[C@H]1CC[C@H]2[C@@H]3CC[C@@H]4C[C@@](O)(C#Cc5ccc(C#N)cc5)CC[C@]4(C)[C@H]3CC[C@]12C` were, in that order, 60 nM, 44% and 85%.
The like results for `CC(=O)[C@H]1CC[C@H]2[C@@H]3CC[C@@H]4C[C@@](O)(c5ccccc5)CC[C@]4(C)[C@H]3CC[C@]12C` were, in that order, 380 nM, 25% and 89%.
In the same order, the values of `CC(=O)[C@H]1CC[C@H]2[C@@H]3CC[C@@H]4C[C@@](O)(C#Cc5cccc(O)c5)CC[C@]4(C)[C@H]3CC[C@]12C` are 420 nM, 0% and 100%.
As to `CC(=O)[C@H]1CC[C@H]2[C@@H]3CC[C@@H]4C[C@@](O)(C#Cc5ccccc5)CC[C@]4(C)[C@H]3CC[C@]12C`, in test [1], the IC50 is 100 nM. Besides, in the test with Mus musculus, the PTZ protection is 25%. Further, the Imax in the test filed under Rattus norvegicus was 100%.
The like results for `CC(=O)[C@H]1CC[C@H]2[C@@H]3CC[C@@H]4C[C@@](O)(CCc5ccccc5)CC[C@]4(C)[C@H]3CC[C@]12C` were, in that order, 150 nM, 0% and 102%.
As for `C#C[C@@]1(O)CC[C@@]2(C)[C@H](CC[C@@H]3[C@@H]2CC[C@]2(C)[C@@H](C(C)=O)CC[C@@H]32)C1`, the 50% inhibitory concentration (IC50) in test [1] was found to be 39 nM.
On to `CC(=O)[C@H]1CC[C@H]2[C@@H]3CC[C@@H]4C[C@@](O)(C#Cc5ccc(C(=O)c6ccccc6)cc5)CC[C@]4(C)[C@H]3CC[C@]12C`, for which, in test [1], the IC50 was 55 nM. Moreover, the PTZ protection in the test on Mus musculus is 38%. Further, the Imax in the test filed under Rattus norvegicus is 96%.
In the same order, the values of `CCOC(=O)c1ccc(C#C[C@@]2(O)CC[C@H]3[C@H](CC[C@@H]4[C@@H]3CC[C@]3(C)[C@@H](C(C)=O)CC[C@@H]43)C2)cc1` are 26 nM, 13% and 94%.
Broadly, the EC50 is the concentration needed to bring the measured effect to its halfway point. As for `CC(=O)[C@H]1CC[C@H]2[C@@H]3CC[C@@H]4C[C@@](O)(C#Cc5ccc(O)cc5)CC[C@]4(C)[C@H]3CC[C@]12C`, the IC50 in test [1] worked out at 2300 nM. Moreover, the PTZ protection in the test on Mus musculus was 0%. For the same molecule, the Imax in the test listed under Rattus norvegicus was 100%. The EC50 in test [2] is greater than 1000 nM.
As for `CC(=O)[C@H]1CC[C@H]2[C@@H]3CC[C@@H]4C[C@@](O)(C#Cc5ccc6c(c5)OCO6)CC[C@]4(C)[C@H]3CC[C@]12C`, in test [1], the IC50 came out at 68 nM. Further, the PTZ protection in the test on Mus musculus was found to be 13%. Moreover, the Imax in the test filed under Rattus norvegicus was 93%.
The like results for `CC(=O)[C@H]1CC[C@H]2[C@@H]3CC[C@@H]4C[C@@](O)(CCCc5ccccc5)CC[C@]4(C)[C@H]3CC[C@]12C` were, in that order, 190 nM, 13% and 91%.
In the same order, the values of `CC(=O)[C@H]1CC[C@H]2[C@@H]3CC[C@@H]4C[C@@](O)(C#Cc5ccc(-c6ccccc6)cc5)CC[C@]4(C)[C@H]3CC[C@]12C` are 54 nM, 0% and 90%.
In the same order, the values of `CC(=O)[C@H]1CC[C@H]2[C@@H]3CC[C@@H]4C[C@@](O)(C#Cc5ccc(C(F)(F)F)cc5)CC[C@]4(C)[C@H]3CC[C@]12C` are 56 nM, 0% and 88%.
As for `CCN(CC)C(=O)c1ccc(C#C[C@@]2(O)CC[C@@]3(C)[C@H](CC[C@@H]4[C@@H]3CC[C@]3(C)[C@@H](C(C)=O)CC[C@@H]43)C2)cc1`, the IC50 in test [1] worked out at 93 nM. This molecule also yielded a PTZ protection in the test on Mus musculus of 13%. In addition, in the test filed under Rattus norvegicus, the Imax is 91%.
On to `CCOC(=O)c1ccc(C#C[C@@]2(O)CC[C@@]3(C)[C@H](CC[C@@H]4[C@@H]3CC[C@]3(C)[C@@H](C(C)=O)CC[C@@H]43)C2)cc1`, for which the concentration for half-maximal inhibition (IC50) in test [1] amounted to 12 nM. In the test on Mus musculus, this molecule displayed a PTZ protection of 19%. Besides, the Imax in the test listed under Rattus norvegicus is 97%.
The like results for `CC(=O)[C@H]1CC[C@H]2[C@@H]3CC[C@@H]4C[C@@](O)(C#Cc5ccc([N+](=O)[O-])cc5)CC[C@]4(C)[C@H]3CC[C@]12C` were, in that order, 42 nM, 13% and 98%.
In the same order, the values of `CC(=O)[C@H]1CC[C@H]2[C@@H]3CC[C@@H]4C[C@@](O)(Cc5ccccc5)CC[C@]4(C)[C@H]3CC[C@]12C` are 110 nM, 38% and 101%.
As to `CC(=O)[C@H]1CC[C@H]2[C@@H]3CC[C@@H]4C[C@](C)(O)CC[C@]4(C)[C@H]3CC[C@]12C`, in test [1], the IC50 was 37 nM.
Regarding `COc1ccc(C#C[C@@]2(O)CC[C@@]3(C)[C@H](CC[C@@H]4[C@@H]3CC[C@]3(C)[C@@H](C(C)=O)CC[C@@H]43)C2)cc1`, the IC50 in test [1] is 42 nM. Besides, the PTZ protection with Mus musculus worked out at 25%. The Imax in the test listed under Rattus norvegicus is 84%.
Take `CC(=O)[C@H]1CC[C@H]2[C@@H]3CC[C@@H]4C[C@@](O)(C#Cc5ccc(C(N)=O)cc5)CC[C@]4(C)[C@H]3CC[C@]12C`: in test [1], the IC50 was 1800 nM. The molecule also showed a PTZ protection in the test with Mus musculus of 13%. Moreover, the Imax in the test listed under Rattus norvegicus was 96%.
The like results for `COc1ccc(C#C[C@@]2(O)CC[C@@]3(C)[C@H](CC[C@@H]4[C@@H]3CC[C@]3(C)[C@@H](C(C)=O)CC[C@@H]43)C2)cc1OC` were, in that order, 290 nM, 13% and 102%.
In the same order, the values of `COc1ccccc1C#C[C@@]1(O)CC[C@@]2(C)[C@H](CC[C@@H]3[C@@H]2CC[C@]2(C)[C@@H](C(C)=O)CC[C@@H]32)C1` are 170 nM, 0% and 89%.
In the same order, the values of `CC(=O)[C@H]1CC[C@H]2[C@@H]3CC[C@@H]4C[C@@](O)(C#Cc5ccc(Cl)cc5)CC[C@]4(C)[C@H]3CC[C@]12C` are 70 nM, 0% and 88%.
